Laboratory results reported in ChEMBL document CHEMBL4513216, “Probing the Open Global Health Chemical Diversity Library for Multistage-Active Starting Points for Next-Generation Antimalarials” (ACS Infect Dis, 2020).

Test: Toxicity liver stage against HepG2, at 10uM
Type: cell-based
Design: test concentration 10 uM, cell line HepG2-A16-CD81EGFP
Conditions: human, HepG2-A16-CD81EGFP cells; read-out: INHIBITION
Procedure, shortened: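 Uninfected HepG2-A16-CD81EGFP cells, 3 × 10^3 per well, 1536-well, plated on prespotted compound at 10 μM final, parasite-free screening media added to match infected plates; puromycin 10 μM positive, DMSO 0.5% negative; run in parallel with 48 h PbLuc assay at 37 °C, 5% CO2; viability by CellTiter-Glo luminescence, normalized to controls.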

| SMILES | cytotoxicity at 10 µM |
| --- | --- |
| COC1CCCN(Cc2nc(Cc3ccccc3F)no2)C1 (stereo unspecified) | -4.23% |
| CCn1cnnc1CN(C)C(=O)C1CCC(=O)N(CC2CCCCC2)C1 (stereo unspecified) | -1.33% |
| c1cncc(-c2c[nH]c([C@@H]3COCCN3Cc3ccncc3)n2)c1 | 3.25% |
| CC1=C[C@@H](CN2CCN(C)CC2)[C@H](C(C)C)C[C@H]1Cc1nnc(C)o1 | -0.39% |
| Cn1cncc1-c1nnc([C@H]2CCN(Cc3ccc(F)c(F)c3)C2)o1 | 3.04% |
| O=S(=O)(NC[C@H]1C[C@@H]2CCN1C[C@@H]2CN1CCOCC1)c1ccccc1 | 1.82% |
| COC1CN(C(=O)CC2CCCC2)CCC(=O)N(C)c2ccccc21 (stereo unspecified) | -32.8% |
| COC(=O)CC(C1=Cc2ccccc2OC1)c1oc(C)cc(=O)c1O (stereo unspecified) | -8.51% |
| CCS(=O)(=O)c1nnc([C@@H](N)Cc2ccccc2)o1 | 6.99% |
| CCCSc1nn(CCCN(C)C)c2nc3sc(C)c(CC)c3c(=O)n12 | -3.63% |
| COCCSc1ccc(-n2cccn2)nn1 | -24.6% |
| Cc1cnc(N2C[C@@H]3[C@@H](C2)OCC(=O)N3C)nc1 | -3.4% |
| O=c1ccc2c([nH]1)CCC(NCc1ccncc1)C2 (stereo unspecified) | -6.22% |
| CC(C)COCC1CN(Cc2ccco2)Cc2ncn(C)c21 (stereo unspecified) | 4.24% |
| O=C(c1cnccn1)N1CCN(Cc2cccnc2)c2ncccc2C1 | -1.52% |
| CC(=O)N1[C@@H](C(=O)NCC2CC2)C[C@@H]2CN(Cc3ccco3)C[C@@H]21 | 4.22% |
| CCCC1c2cccn2CCN1C(=O)Cn1cnc2sc(C)cc2c1=O (stereo unspecified) | -0.35% |
| Cc1ncc(CNC(=O)Cc2cccs2)c(C2CCCN2C)n1 (stereo unspecified) | -0.279% |
| CC(=O)N1CCCN(C(=O)NC(C)c2ccc(C)o2)CC1 (stereo unspecified) | 2.72% |
| COC(=O)C(C)CN(C)S(=O)(=O)c1c(Br)cc2[nH]c(=O)oc2c1Cl (stereo unspecified) | 8.73% |
| C[S+]([O-])c1cccc(NC(=O)N[C@H](CCO)c2ccccc2)c1 (stereo partly specified) | -3.13% |
| CC1c2cc(F)ccc2CCN1CCS(=O)(=O)C(C)C (stereo unspecified) | 2.72% |
| Cc1cc(C)c(C(=O)N(C)CCN(C)C(=O)OC(C)(C)C)[nH]1 | 3.87% |

| SMILES | cytotoxicity at 10 µM |
| --- | --- |
| CC(CNC(=O)N(C)Cc1ccco1)N1CCc2sccc2C1 (stereo unspecified) | -13.7% |
| Cc1csc(C(C)(C)NCC(=O)N(C)Cc2ccc(C)o2)n1 | -1.12% |
| CCc1nnc(C(C)N2CCC(NC(=O)C3CCCCC3)CC2)o1 (stereo unspecified) | -8.35% |
| CC(C)OC(=O)CC(NC(=O)CCn1cccn1)c1ccccc1 (stereo unspecified) | -12.2% |
| Cc1nc(CN(C)S(=O)(=O)c2ccccc2C(F)(F)F)no1 | -3.03% |
| CCc1nnsc1C(=O)NCC1CN(CC(C)C)CCO1 (stereo unspecified) | 0.537% |
| CCCS(=O)(=O)N1CCN(CCCO)CC1 | 5.96% |
| Cc1cn2nc(N(C)C3CCCN(c4cccnn4)C3)sc2n1 (stereo unspecified) | 4.29% |
| COc1cc(C)c(S(=O)(=O)CC(=O)N(C)C(C)C)cc1OC | 4.02% |
| COc1ccc(OCCN(C)S(=O)(=O)c2cnn(C)c2)cc1 | -2.82% |
| Cc1ccc(N(CC(=O)N2CCCCC2)C(=O)C2COCCO2)cc1 (stereo unspecified) | 13.6% |
| Cn1cccc1C(=O)NC(C)(C(N)=O)c1cccc(Cl)c1 (stereo unspecified) | 4.07% |
| CCC(=O)NCC(=O)Nc1ncc(I)cc1C | 5.4% |
| O=C(NCc1ccccc1CN1CCCC1=O)Nc1nccs1 | 9.66% |
| CCN1CCCC(CNC(=O)CCc2ccc(OC)c(F)c2)C1 (stereo unspecified) | -3.42% |
| c1csc(-c2nc(CN3CCCCC3Cn3cccn3)co2)c1 (stereo unspecified) | 3.22% |
| COCCn1cc(NC(=O)NCC(C)N2CCOCC2)cn1 (stereo unspecified) | 1.18% |
| CCOCCCC(=O)NS(=O)(=O)c1ccc(C)s1 | 10% |
| O=C1C(Sc2nnnn2C2CC2)CCN1c1ccccc1Cl (stereo unspecified) | 2.4% |
| CNC(=O)NC(=O)CCSCc1cc(F)cc2cccnc12 | -5.31% |
| CCc1nc(C2CCCN2Cc2ncc(C)c(OC)c2C)no1 (stereo unspecified) | 3.3% |
| Cc1cc(CN2CCN(Cc3cnc4c(c3)c(C)nn4C)CC2)on1 | -12.6% |
| c1csc(-c2nnc(CSCCN3CCOCC3)o2)c1 | -5.77% |

| SMILES | cytotoxicity at 10 µM |
| --- | --- |
| COCCCS(=O)(=O)N1CCN(C(=O)CO)CC1 | -0.995% |
| Nc1cc2c(nn1)CCN(C(=O)c1csc(-c3ccco3)n1)C2 | -2.79% |
| COCc1cnc2n1CCN(C(=O)c1cnc3ccccc3c1)C2C (stereo unspecified) | -110% |
| CN1CCC2(CC1)OC(C(=O)NCc1cccnc1)Cn1ccnc12 (stereo unspecified) | -87.3% |
| CC[C@@H](CO)Nc1nccc(-c2cnc3sc(C)cn3c2=O)n1 | -14% |
| CC(C)(CN1CCOCC1)CN1CCC(Cc2cccc(CO)c2)C1 (stereo unspecified) | -7.73% |
| Cn1ccnc1CN1CCc2ncnc(N3CCCC(C#N)C3)c2CC1 (stereo unspecified) | -5.1% |
| CCOC(=O)c1n[nH]cc1CN1CCOC(Cc2ccc(OC)cc2)C1 (stereo unspecified) | -0.734% |
| Cc1cc2nc(C(C)C)cc(N3CCC(O)CC3)n2n1 | -8.63% |
| OCC1(Cc2cccc(Cl)c2)CCCN(c2ncccn2)C1 (stereo unspecified) | 0.668% |
| CC(C)n1ccnc1C1CCN(c2nccc(C(F)(F)F)n2)CC1 | 2.52% |
| CC1(c2ccccc2)CCC(=O)N(CCN2CCOC2=O)C1 (stereo unspecified) | 3.37% |
| CCc1nc(C)c(C(=O)N2CCNCC2C(=O)Nc2ccc(C)nc2)o1 (stereo unspecified) | -4% |
| c1cc(-c2nccn2CCc2nc3c(s2)CCC3)ccn1 | 6.15% |
| COc1cccc2c1OCCCN(Cc1c[nH]nc1C(=O)O)C2 | 6.5% |
| CN(CCc1ccccn1)C(=O)c1ccccc1F | -10.5% |
| CC(=O)Nc1ccc2nc(CN(C)Cc3snnc3C)ccc2c1 | -12.8% |
| Fc1cc(Cl)cnc1N1CCCC(c2nccn2CC2CC2)C1 (stereo unspecified) | 4.8% |
| CC(C)c1nccn1CCCNC(=O)c1ccc(-c2ccncc2)nc1 | -9.77% |
| COc1ccc(OC2CCN(C(=O)C(C)Cn3cccn3)CC2)cc1 (stereo unspecified) | 5.43% |
| CN1CCc2nc(N(C)C)nc(N3CCC(O)CC3)c2C1 | -0.879% |
| Cc1ccccc1C(=O)N1CC[C@@H](N2CCC(O)CC2)[C@H](O)C1 | 2.94% |
| Cc1nccn1Cc1nnc(C2CCCN(c3cnccn3)C2)n1C (stereo unspecified) | 2.73% |

| SMILES | cytotoxicity at 10 µM |
| --- | --- |
| CCn1nc(C)c(CCNC(=O)C2CCCN(C(=O)N(C)C)C2)c1C (stereo unspecified) | 0.874% |
| Cc1nccn1-c1cccc(C2CCCN(C3CCCCC3)C2)n1 (stereo unspecified) | -2.65% |
| c1cnn(CC2CCCN2Cc2nc(C3CC3)no2)c1 (stereo unspecified) | 1.61% |
| CC(C)c1noc(CN2CCCN(Cc3cccs3)CC2)n1 | -6.86% |
| NC(=O)C1CCN(C(=O)c2cccn2Cc2cccs2)C1 (stereo unspecified) | -8.5% |
| Cc1csc(CNC(=O)N2CCN(Cc3cc(C)on3)CC2)n1 | -5.49% |
| O=C(NCCn1cccn1)c1ccn(-c2cccc(F)c2)n1 | -4.58% |
| Cc1cc(C)c(CNC(=O)CCC2CCCO2)c(=O)[nH]1 (stereo unspecified) | 5.1% |
| N#CC1(C(=O)N2CCCN(c3nccs3)CC2)CCCCC1 | -5.83% |
| CCN(Cc1cccc(F)c1)Cn1nc(C)c2c(C)onc2c1=O | -3.54% |
| CSCc1ccc(C(=O)N2CCN(CC(C)O)CC2)cc1 (stereo unspecified) | -6.23% |
| CCN(Cc1ccc2c(c1)OCCO2)C(=O)NCc1nncn1CC | -4.35% |
| Cc1nc(C2CCCN(C(=O)c3ccoc3)C2)no1 (stereo unspecified) | -13.1% |
| CC(=O)Nc1nc(CN2CCOC(Cn3cncn3)C2)cs1 (stereo unspecified) | -27.5% |
| Cc1cccc(C(=O)N2CCC(C(=O)c3cc(F)ccc3F)CC2)n1 | -0.448% |
| O=C(CCc1cccs1)N1CCCC(N2CCNC2=O)C1 (stereo unspecified) | -6.7% |
| Cc1ncc(C(=O)NC2CCc3nccn3C2)c(C(C)C)n1 (stereo unspecified) | -2.31% |
| O=C(NCCC(=O)N1CCCc2ccccc21)c1ccc(F)cc1F | -10.1% |
| Cn1cc(C(=O)N2CCCC(n3cncn3)C2)ccc1=O (stereo unspecified) | -5.03% |
| O=C(CCNC(=O)C1CCCC1)NCc1ccccc1Cn1cncn1 | -5.63% |
| CCNc1cc2c(nn1)CCN(C(=O)Cc1c(C)noc1C)C2 | -8.89% |
| CC(C)C(C(=O)N1CCCN(Cc2nccn2C)CC1)N1CCCC1 (stereo unspecified) | -13% |
| Cn1cc(NC(=O)N2CCC(c3ccccc3)CC2)ccc1=O | -9.42% |

| SMILES | cytotoxicity at 10 µM |
| --- | --- |
| Cc1ccc(NC2CCN(C(=O)c3cc[nH]n3)CC2)nn1 | -15.2% |
| CS(=O)(=O)NCCCN1CCCC1Cc1ccccc1 (stereo unspecified) | -11.7% |
| CN(Cc1ccc(F)cc1)C(=O)CN1CCCC(Cn2cncn2)C1 (stereo unspecified) | -14.8% |
| CC(CNCc1ccc(Cl)cc1)Oc1ccccn1 (stereo unspecified) | 5.01% |
| CNc1nc(C2CCCN2C(C)=O)nc2c1CN(CCO)CC2 (stereo unspecified) | 2.69% |
| O=C(NCc1ccco1)[C@@H]1CCO[C@@H]2CCN(C3CCOCC3)C[C@H]21 | -74.9% |
| CCCS(=O)(=O)N1CCOC2(CCCN(c3ccccn3)C2)C1 (stereo unspecified) | 4.23% |
| COCC1CN(C(=O)COc2ccccc2)Cc2cn(C)nc21 (stereo unspecified) | 0.55% |
| Cc1nc(CO[C@@H]2CN(Cc3cccnc3)[C@@H]3COC[C@@H]32)cs1 | 5.05% |
| Cc1ccc(CN2CCC3(CC2)COCCN3S(C)(=O)=O)o1 | 8.86% |
| CCN1CCC(CNCc2c[nH]nc2C(C)(C)C)C1 (stereo unspecified) | -7.77% |
| Fc1ccc(CN2C[C@@H]3OCCN(CCN4CCCC4)[C@@H]3C2)cc1 | -3.58% |
| CN(C)S(=O)(=O)N1C[C@@H]2COC[C@]2(COc2ccccn2)C1 | 0.705% |
| Cc1ccc(CN2CCOC3(COCCN(S(C)(=O)=O)C3)C2)s1 (stereo unspecified) | 10.8% |
| Cc1nc(CN2C[C@@H]3CN(C(=O)NC(C)C)C[C@@H]3C2=O)cs1 | -76.2% |
| Cc1ccsc1C(=O)N1Cc2ncn(C)c2C(COCC2CC2)C1 (stereo unspecified) | 6.76% |
| O=C(C1CCOC1)N1CCN(CCn2cccn2)c2ncccc2C1 (stereo unspecified) | -104% |
| CN(C)CCOCC1CN(Cc2ccsc2)Cc2ccnn2C1 (stereo unspecified) | 3.01% |
| CC1=C(C#N)C(=O)NC(=O)/C1=C\c1c(C)[nH]n(-c2ccc(Cl)cc2)c1=O | -8.94% |
